Source: PubChem
KCNQ1 inh: inhibitors of human KCNQ1 potassium channel; CHO-K1 KCNQ1, FluxOR thallium flux fluorescence; hits give high values; B-score at 10 µM; 310,000 tested, 1.3% active;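 active = compounds whose thallium flux B-score, printed positive for inhibition, exceeds three library SD while starting fluorescence stays within three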;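 note: channel opened by potassium depolarization with thallium stimulus after 20 min compound exposure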
KCNK3 inh: human KCNK3 channel inhibition, primary screen; B-score at 10 µM; 340,000 tested, 0.84% active; AID 602410; O14649; CHO-KCNK3 thallium flux, FluxOR fluorescence; hits give low values;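 active = B-score under library mean minus 4 SD, starting fluorescence ratio at most library mean plus 5 SD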;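 note: more negative B-score means stronger inhibition of thallium flux through KCNK3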
KCNK9 block: blocks the human KCNK9 two-pore domain potassium channel; Q9NPC2; HEK293 KCNK9, FluxOR thallium flux fluorescence; hits give low values; B-score at 10 µM; 310,000 tested, 1.2% active; AID 488922;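 active = ratio B-score over 3 SD below the library mean, with starting fluorescence within 5 SD of its mean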;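 note: negative B-score means less thallium flux so channel inhibition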
KCNQ1 act: potentiates or activates the human KCNQ1 potassium channel; P51787; CHO-K1 KCNQ1, thallium flux FluxOR fluorescence; hits give high values; B-score at 10 µM; 310,000 tested, 0.35% active;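 active = fluorescence ratio B-score, a plate-corrected score, at least three library SD, with initial intensity B-score within 5 SD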
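Medium – assay buffer, equal DMSO in all wells · Material – CHO-K1 cell line with stable KCNQ1 potassium channel expression · Signal – kinetic FluxOR thallium fluorescence, 10-s 1-Hz baseline, 110-s post-stimulus read · Compound – single concentration per compound, DMSO matched to controls · Schedule – 37 °C overnight plating, 90-min dark dye load, 20-min compound pretreatment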
hERG protect: compounds protecting human hERG from proarrhythmic drug block | Q12809 | CHO-hERG, FluxOR thallium flux, dofetilide IC70 present | activation (rescue from dofetilide block), less the hit threshold, % at 10 µM | 310,000 tested, 0.51% active;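 active = activation above the mean of controls blocked by dofetilide plus 5 SD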;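 note: thallium influx through hERG after potassium depolarization seen as dye fluorescence rise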
KCNK9 block conf: human KCNK9 inhibitor confirmation. inhibition, % at 10 µM. shares compounds with KCNK9 block. HEK293 KCNK9 cells, FluxOR thallium flux fluorescence. 4,900 tested, 43% active;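 active = thallium signal inhibited by more than 5 SD of the compound-free buffer control wells, on both duplicate plates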
Kir21 sel: mouse Kir2.1 off-target activity of KCNK9 modulators; shares compounds with KCNK9 block; Kir2.1 cells, FluxOR thallium flux fluorescence; inhibition, % at 10 µM; 4,900 tested, 4% active; AID 492993;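 active = thallium signal drop more than 5 SD beyond the mean of the no-compound control wells, seen in both duplicate plates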;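 note: signal is fluorescence rise after thallium addition divided by baseline fluorescence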
Target sequence (P35561 whole entry, looked up): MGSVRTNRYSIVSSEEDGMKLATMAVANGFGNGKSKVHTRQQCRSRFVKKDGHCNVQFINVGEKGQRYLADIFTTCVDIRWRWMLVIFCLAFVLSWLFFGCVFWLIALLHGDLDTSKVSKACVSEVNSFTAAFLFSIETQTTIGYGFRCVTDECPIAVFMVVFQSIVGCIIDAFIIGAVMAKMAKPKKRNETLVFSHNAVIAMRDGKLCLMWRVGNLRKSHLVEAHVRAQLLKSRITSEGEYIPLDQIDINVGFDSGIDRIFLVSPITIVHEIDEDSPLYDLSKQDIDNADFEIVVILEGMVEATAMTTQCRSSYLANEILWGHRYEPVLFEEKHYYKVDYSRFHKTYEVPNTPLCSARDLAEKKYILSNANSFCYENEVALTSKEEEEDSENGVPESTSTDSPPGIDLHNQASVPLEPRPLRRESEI
KCNK9 uninduced: non-induced cell nonspecific activity of KCNK9 modulators | 4,900 tested, 40% active | inhibition, % at 10 µM | non-induced KCNK9-HEK293, FluxOR thallium flux | AID 492997 | shares compounds with KCNK9 block;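 active = thallium signal drop beyond 5 SD of the untreated control mean, on both duplicate plates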
Each line names hits and unclear results; the compound was inactive in the other large screens (follow-up assays come after a bar, where shown). In the library only some 3.1% were active in any assay of this set; here they are far more common.

C(=NOCc1ccccc1)c1cccnc1	none (no result: KCNQ1 inh, KCNK9 block, KCNQ1 act, hERG protect)
c1ccc(CSc2nnc(-c3sccc3-n3cccc3)o2)cc1	KCNK9 block -8.3 | KCNK9 block conf inactive | Kir21 sel inactive | KCNK9 uninduced 35%
CC(C)Cn1cnc2c(c(-c3ccccc3)c(-c3ccccc3)n2Cc2ccco2)c1=N	KCNQ1 inh 9, KCNK9 block -9.9 | KCNK9 block conf 68% | Kir21 sel 56% | KCNK9 uninduced 28%
O=C1c2ccccc2C(=O)N1Cc1nc(-c2ccccc2)no1	none | KCNK9 block conf inactive | Kir21 sel inactive | KCNK9 uninduced inactive
O=C(NC1CCCCC1)[C@H](CSCc1ccccc1)N1Cc2ccccc2C1=O	none | KCNK9 block conf inactive | Kir21 sel inactive | KCNK9 uninduced inactive
CCCCn1c(C23CC4CC(CC(C4)C2)C3)n[nH]c1=S	none
Cc1cccc(C(=O)N2CCCC(Nc3ccc(C)c(C)c3)C2)n1 (stereo unspecified)	none | KCNK9 block conf inactive | Kir21 sel inactive | KCNK9 uninduced inactive
C=CCn1c(CCCNC(=O)C(C)(C)C)nc2ccccc21	none
Cc1ccc(C)c(C(=O)COC(=O)c2cc(Cl)nc3ccccc23)c1	KCNK9 block -9.4 | KCNK9 block conf 67% | Kir21 sel inactive | KCNK9 uninduced 45%
CCCCNC(=S)N=Nc1c(O)n(Cc2ccccc2)c2ccccc12	none
CCC(C)N(CC(=O)Nc1cccc(C)c1C)C(=O)CCl (stereo unspecified)	none
O=C(CCSc1ccc(Cl)c(Cl)c1)NC12CC3CC(CC(C3)C1)C2	none | KCNK9 block conf inactive | Kir21 sel inactive | KCNK9 uninduced inactive
Cc1nonc1OCC(C)(COc1nonc1C)NC(=O)c1ccc(Cl)cc1	KCNK9 block -9.1 | KCNK9 block conf 46% | Kir21 sel inactive | KCNK9 uninduced 36%
COc1ccccc1-n1c2nc3ccccc3nc2c2c(=O)n(-c3cc(C)cc(C)c3)cnc21	KCNK9 block -8.5 | KCNK9 block conf inactive | Kir21 sel inactive | KCNK9 uninduced 25%
Cc1[nH]n(-c2ccccc2)c(=O)c1N=Nc1ccccc1C(=O)O	none
CC(C)CNC(=O)N1c2ccccc2Sc2ccccc21	none | KCNK9 block conf inactive | Kir21 sel inactive | KCNK9 uninduced inactive
O=S(=O)(N1CCCCC1)n1c(Cc2ccccc2)nc2ccccc21	KCNK9 block -21 | KCNK9 block conf 76% | Kir21 sel inactive | KCNK9 uninduced 42%
Cc1ccc(C(=O)Nc2ccccc2C(=O)NCc2ccco2)cc1S(=O)(=O)N1CCCCC1	none | KCNK9 block conf inactive | Kir21 sel inactive | KCNK9 uninduced inactive
CCC(c1nc2ccccc2c(=O)n1-c1nc2ccccc2s1)N1C(=O)c2ccccc2C1=O (stereo unspecified)	none
O=C(C1CCCN(S(=O)(=O)c2cccc3nsnc23)C1)N1CCc2ccccc21 (stereo unspecified)	none | KCNK9 block conf inactive | Kir21 sel inactive | KCNK9 uninduced inactive
O=C(/C=C/c1ccccc1Cl)N(Cc1ccc(Cl)cc1)C1CCS(=O)(=O)C1 (stereo unspecified)	KCNK9 block -8.2 | KCNK9 block conf 55% | Kir21 sel inactive | KCNK9 uninduced 36%
COc1ccc(C(=O)C2CCCN(C(=O)c3cccc(Cl)c3F)C2)cc1OC (stereo unspecified)	none | KCNK9 block conf inactive | Kir21 sel inactive | KCNK9 uninduced inactive
Cc1cc(C)n(C(=O)c2ccc(C)c(Br)c2)n1	none | KCNK9 block conf inactive | Kir21 sel inactive | KCNK9 uninduced inactive
COc1ccccc1/C=C/C=N/N1CCN(Cc2ccccc2)CC1	none | KCNK9 block conf inactive | Kir21 sel inactive | KCNK9 uninduced inactive
COc1ccccc1NC(=O)C12CC3CC(C1)CC(c1ccc(C)cc1)(C3)C2	none | KCNK9 block conf inactive | Kir21 sel inactive | KCNK9 uninduced inactive
Cc1ccc(S(=O)(=O)CCC(=O)c2ccc(F)cc2)cc1	none
Cc1cc2nc(-c3ccc4c(c3)CCC4)ccn2n1	none | KCNK9 block conf inactive | Kir21 sel inactive | KCNK9 uninduced inactive
CC(C)OC(=O)c1cccc(C(=O)Nc2cccc(NC(=O)c3cccc(C(=O)OC(C)C)n3)n2)n1	KCNK9 block -13 | KCNK9 block conf 64% | Kir21 sel inactive | KCNK9 uninduced inactive
C(=N\N1CCN(C2c3ccccc3-c3ccccc32)CC1)/c1ccccn1	none
CCOC(=O)CC(=O)CSc1nc2c(c(C)c1C#N)CCC2	none
Cc1ccc(N2C(=O)c3cccc(Oc4ccc(Cl)cc4)c3C2=O)c(C)c1	none
N#CCO/N=C/C(=O)Nc1ccc(F)cc1F	none
CCCCn1c(-c2csc(CCC)c2)n[nH]c1=S	none | KCNK9 block conf inactive | Kir21 sel inactive | KCNK9 uninduced inactive
O=C(CCSc1nnc(-c2ccccc2)o1)N1CCOCC1	none
Cc1nc(C(N)=O)c(N)n1CCc1ccccc1	none
CC(CC(=O)O)CC(=O)Nc1nncs1 (stereo unspecified)	none
Cc1nn(CC(=O)c2ccc3c(c2)OCCO3)c(=O)c(C#N)c1C	none (no result: KCNQ1 inh, KCNK9 block, KCNQ1 act, hERG protect)
COc1ccc(S(=O)(=O)N(C)C)cc1NC(=O)COC(=O)C1CC1	none (no result: KCNQ1 inh, KCNK9 block, KCNQ1 act, hERG protect)
CN(Cc1cnccn1)Cc1cn(Cc2ccccc2)nc1-c1ccc2c(c1)OCO2	none | KCNK9 block conf inactive | Kir21 sel inactive | KCNK9 uninduced inactive
CC(=O)N(CCC1(c2ccc(C)cc2)CCOC(C(C)C)C1)Cc1ccco1 (stereo unspecified)	none
COc1cc(-c2nc3c4ccccc4nc(=S)n3[nH]2)cc(OC)c1OC	none
C(=C\c1ccccc1)/CSc1nnc(-c2ccccc2)n1Cc1ccco1	none
CCOc1ccccc1N1CCN(C(=O)c2ccccc2)CC1	none
COc1ccc(N2C(=O)/C(=C\c3ccco3)N=C2SCC(=O)NC(C)(C)C)cc1Cl	KCNK9 block -9.1 | KCNK9 block conf 44% | Kir21 sel inactive | KCNK9 uninduced 33%
